# Screening results (PubChem BioAssay)
# Only some compounds are listed: those with a hit (about 4.1% of all), similar ones and a draw of the others.
# Cl transport mod = KCC2 cotransporter modulators, thallium flux, primary screen, cell-based, HEK293 KCC2, FluoZin-2 fluorescence, MLSMR | 2.2% of 190,000 active | B-score of Tl+ flux slope (higher = more flux/activation; lower = inhibition) at 10 µM | KCC2 cells, thallium flux FluoZin-2 fluorescence | Solute carrier family 12 member 5 (Homo sapiens), Q9H2X9 | AID 1456, 2008;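 active = thallium flux slope and its plate-corrected score both differing from the plate sample mean at a set confidence after two filtering rounds, in either direction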;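 also: slope of fluorescence scaled to starting intensity during 10 to 20 s after thallium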
# KCNQ1 act = potentiators or activators of KCNQ1 channel, primary screen, cell-based, thallium flux, high-throughput; Potassium voltage-gated channel subfamily KQT member 1 (Homo sapiens), P51787; CHO-K1 KCNQ1, thallium flux FluxOR fluorescence; stronger effect = higher value; B-score at 10 µM; 0.35% of 310,000 active; AID 2648, 2010;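 active = fluorescence ratio B-score, a plate-corrected score, at least three library SD, with initial intensity B-score within 5 SD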
# Target sequence (P51787 whole entry, looked up): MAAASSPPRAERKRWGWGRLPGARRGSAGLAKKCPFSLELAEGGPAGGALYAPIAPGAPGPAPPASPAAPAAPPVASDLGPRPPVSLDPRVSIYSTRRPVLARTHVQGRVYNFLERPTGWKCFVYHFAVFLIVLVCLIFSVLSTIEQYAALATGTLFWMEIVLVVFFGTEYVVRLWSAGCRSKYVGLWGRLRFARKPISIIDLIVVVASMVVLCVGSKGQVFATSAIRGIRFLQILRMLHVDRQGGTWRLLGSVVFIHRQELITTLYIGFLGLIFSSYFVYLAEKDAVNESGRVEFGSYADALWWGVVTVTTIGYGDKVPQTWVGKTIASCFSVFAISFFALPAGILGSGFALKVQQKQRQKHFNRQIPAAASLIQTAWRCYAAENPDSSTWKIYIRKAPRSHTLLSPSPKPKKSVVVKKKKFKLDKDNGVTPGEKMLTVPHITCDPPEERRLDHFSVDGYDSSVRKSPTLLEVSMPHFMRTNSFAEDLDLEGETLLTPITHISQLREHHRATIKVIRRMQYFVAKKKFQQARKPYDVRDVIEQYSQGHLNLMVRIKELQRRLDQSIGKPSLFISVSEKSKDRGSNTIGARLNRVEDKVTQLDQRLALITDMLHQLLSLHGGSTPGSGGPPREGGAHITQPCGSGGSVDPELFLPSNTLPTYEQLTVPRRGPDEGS
#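 Medium – assay buffer, equal DMSO in all wells · Material – CHO-K1 cell line with stable KCNQ1 potassium channel expression · Signal – kinetic FluxOR thallium fluorescence, 10-s 1-Hz baseline, 110-s post-stimulus read · Compound – single concentration per compound, DMSO matched to controls · Schedule – 37 °C overnight plating, 90-min dark dye load, 20-min compound pretreatment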
# KCNK3 block = human KCNK3 channel inhibitors, primary screen, CHO cells, FluxOR thallium flux, B-score. B-score at 10 µM. Potassium channel subfamily K member 3 (Homo sapiens), O14649. FluxOR fluorescence; stronger effect = lower value. 0.84% of 340,000 active. AID 602410, 2012;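 active = B-score under library mean minus 4 SD, starting fluorescence ratio at most library mean plus 5 SD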;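 also: more negative B-score means stronger inhibition of thallium flux through KCNK3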
# KCNQ1 inh = inhibitors of human KCNQ1 channel, primary screen, cell-based, thallium flux, high-throughput; CHO-K1 KCNQ1, FluxOR thallium flux fluorescence; stronger effect = higher value; 1.3% of 310,000 active; B-score at 10 µM;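 active = compounds whose thallium flux B-score, printed positive for inhibition, exceeds three library SD while starting fluorescence stays within three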;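 also: channel opened by potassium depolarization with thallium stimulus after 20 min compound exposure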
# hERG rescue = hERG rescue from dofetilide block, primary screen, cell-based, CHO-hERG, FluxOR thallium flux, dofetilide IC70 | Voltage-gated inwardly rectifying potassium channel KCNH2 (Homo sapiens), Q12809 | dofetilide IC70 present | activation (rescue from dofetilide block), less the hit threshold, % at 10 µM | 0.51% of 310,000 active | AID 1511, 2009;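 active = activation above the mean of controls blocked by dofetilide plus 5 SD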;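 also: thallium influx through hERG after potassium depolarization seen as dye fluorescence rise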
# KCNK9 inh = KCNK9 potassium channel inhibitors, primary screen, HEK293 cells, thallium flux. Potassium channel subfamily K member 9 (Homo sapiens), Q9NPC2. FluxOR thallium flux fluorescence; stronger effect = lower value. B-score at 10 µM. 1.2% of 310,000 active. AID 488922, 2010;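 active = ratio B-score over 3 SD below the library mean, with starting fluorescence within 5 SD of its mean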;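 also: negative B-score means less thallium flux so channel inhibition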
# KCC2 secondary = KCC2 modulators in sodium-free buffer, confirmation, cell-based, HEK293 KCC2, thallium flux, secondary assay; normalised thallium flux (F/F0 slope) at 10 µM; AID 1713, 2009; FluoZin2 fluorescence; stronger effect = higher value; shares compounds with Cl transport mod; 15% of 3,700 active;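 active = thallium flux slope above the same plate's solvent-only control mean plus 3 SD; inconclusive = the two replicate wells disagree; inactive = no significant difference from solvent-only control wells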
# KCC2 bumet counter = thallium flux persisting under bumetanide in KCC2 cells, confirmation, counter-screen for KCC2 modulator project, cell-based, HEK293 KCC2, FluoZin2, secondary assay 3. shares compounds with Cl transport mod. HEK293-KCC2 + bumetanide/ouabain; stronger effect = higher value. normalized thallium flux at 10 µM. 49% of 3,700 active;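 active = thallium entry rate above the same plate's blocked-transporter control wells by more than 3 SD; inconclusive = the two repeat wells disagree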;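 also: raw slope of fluorescence over initial fluorescence between 10 and 20 s after thallium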
# KCC2 sec2 = KCC2 modulators without ouabain present, confirmation, cell-based, HEK293 KCC2, thallium flux, FluoZin2, secondary assay 2; AID 1715, 2009; normalized thallium flux at 10 µM; shares compounds with Cl transport mod; thallium flux FluoZin2 fluorescence; actives lie on both sides; F/F0 rise rate, 10–20 s post-thallium; 23% of 3,700 active;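 active = thallium flux slope more than 3 SD above or below the plate's solvent-only control mean, mostly below; inconclusive = the two repeat wells disagreed; inactive = no significant shift from solvent-only controls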;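 also: raw slope with 0.1% DMSO as baseline and bumetanide as block control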
# HEK293 Tl flux = thallium flux modulation in parental HEK cells, confirmation, counter-screen for KCC2 modulator project, cell-based, counterscreen 1; 46% of 3,700 active; AID 1716, 2009; thallium flux rate (normalised fluorescence) at 10 µM; shares compounds with Cl transport mod; HEK293 parental cells, thallium flux FluoZin2, ouabain; baseline-ratio fluorescence slope, 10–20 s after thallium;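 active = thallium flux rate significantly above the same plate's solvent-only control wells, beyond their mean plus 3 SD; inconclusive = the two replicate wells gave conflicting results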
# KCC2 retest ouab = KCC2 inhibitors and activators, ouabain retest, confirmation, HEK-KCC2 cells; shares compounds with Cl transport mod; HEK293-KCC2, thallium flux FluoZin2 fluorescence; bidirectional: low = inhibitor, high = activator; raw Tl+ flux slope (below DMSO = inhibition, above = activation) at 10 µM; 48% of 3,700 active; AID 1717, 2009;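 active = thallium flux slope beyond 3 SD from same-plate DMSO control mean in most replicates, usually higher, sometimes lower; inconclusive = repeat tests gave conflicting results; inactive = no significant difference from controls in most replicates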;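 also: slope of initial-normalized fluorescence between seconds 10 and 20 after thallium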
# HEK293 Tl flux2 = native HEK Tl+ uptake effects, second counter-screen – HEK cells, counterscreen 2, counter-screen for KCC2 modulator project, confirmation | 33% of 3,700 active | AID 1718, 2009 | thallium flux slope at 10 µM | HEK293 parental, thallium flux FluoZin-2 fluorescence slope | shares compounds with Cl transport mod;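 active = thallium flux slope above the same plate's solvent-control mean plus 3 SD in both duplicate wells; inconclusive = duplicate wells that disagreed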;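 also: run without ouabain in cells lacking the KCC2 cotransporter; slope of fluorescence scaled to its starting value between 10 and 20 s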
# An asterisk follows results filed as active; i = inactive; ? = inconclusive; . = no result shown.
SMILES,Cl transport mod,KCNQ1 act,KCNK3 block,KCNQ1 inh,hERG rescue,KCNK9 inh,KCC2 secondary,KCC2 bumet counter,KCC2 sec2,HEK293 Tl flux,KCC2 retest ouab,HEK293 Tl flux2
Cc1[nH][nH]c(=O)c1C,.,.,i,.,.,.,.,.,.,.,.,.
CCCN=C1N(CC)C[C@@H]2[C@@H]3C(=O)N(Cc4ccccc4)C(=O)[C@@H]3[C@](Cc3ccccc3)(C(=O)OC)N12,.,.,i,.,.,.,.,.,.,.,.,.
CC(C)COc1ccc(-c2nnc(-c3ccncc3)o2)cc1,1.9,i,i,i,-12,i,.,.,.,.,.,.
O=C(O)c1cc(-c2cccc(Cl)c2)nc2nc(N3CCCCC3)sc12,-4.2*,i,i,i,-7,i,0.009,0.0058,0.034,0.0075,0.017*,0.01
Cc1nn(-c2ccccc2)c(Cl)c1/C=N/NC(=O)c1ccncc1,-1,i,i,i,-8,i,.,.,.,.,.,.
Fc1ccc(-c2nc3cnccn3c2NC2CCCC2)cc1,-0.42,i,i,i,-15,i,.,.,.,.,.,.
CCCc1ccc(OCc2ccc(C(=O)N3CCSCC3)o2)cc1,.,i,i,i,-2,i,.,.,.,.,.,.
Nc1c(C(=O)c2ccccc2)sc2snc(SCC(=O)c3ccccc3)c12,.,i,i,i,-23,i,0.0084,0.0066,0.03,0.0072,0.019,0.01
COc1cc2c(cc1OC)C(c1cc3cccc(C)c3[nH]c1=O)N(C(=O)c1ccco1)CC2 (configuration not stated),.,i,i,i,-9,i,.,.,.,.,.,.
CCCOc1ccc(C(=O)NC(=S)NNC(=O)c2c(-c3ccccc3)noc2C)cc1,62*,15*,i,i,-12,i,0.021*,0.065*,?,0.045*,0.04*,0.04*
O=C(N/N=C/c1ccccn1)c1sc2ccccc2c1Cl,153*,17*,i,i,4,i,0.0091*,0.11*,0.054*,0.1*,0.089*,0.082*
Cc1ccc2nc(N3CCN(Cc4ccc(F)cc4)C3=O)c(C)cc2c1,.,i,i,i,-11,i,0.016,0.0051,0.024*,0.007,0.013,0.0099
COc1cc(Oc2nc(C(F)(F)F)nc3ccccc23)ccc1C=O,.,i,i,i,-4,i,.,.,.,.,.,.
CCOc1c(Br)cc(C(=O)N2CCCN(C)CC2)cc1OC,.,i,i,i,0,i,.,.,.,.,.,.
COC(=O)c1ccc(Cl)c(NC(=O)CN(c2ccccc2)S(=O)(=O)c2ccc(OC)cc2)c1,-4.4*,i,i,i,-7,i,0.01,0.0063,?,0.0041,0.019*,0.011
O=C(Nc1ccc(N2CCOCC2)cc1)c1ccc(Cl)c(S(=O)(=O)N2CCCC2)c1,.,.,i,.,.,.,.,.,.,.,.,.
CC1CCCC(C)N1C(=O)COC(=O)c1cc(=O)[nH]c2ccccc12 (configuration not stated),.,.,i,.,.,.,.,.,.,.,.,.
CCc1n[nH]c(=S)n1/N=C/c1ccc(N(C)c2ccccc2)cc1,9.5*,i,i,i,-14,i,0.0098,0.019*,0.032,0.029*,0.026*,0.012
CS/C(N)=N/C(=S)Nc1cccc(Cl)c1,7.5*,i,i,i,-12,i,0.01,0.018*,0.034,?,0.023,?
CN(CC(=O)Nc1cccc(F)c1)C(=O)c1ccc2c(c1)CC(c1ccccc1)OC2=O (configuration not stated),.,.,i,.,.,.,.,.,.,.,.,.
O=C(C1CC(=O)N(C2CCCCC2)C1)N1CCc2ccccc21 (configuration not stated),0.67,i,i,i,-6,i,.,.,.,.,.,.
COC1OC2COC(c3ccccc3)OC2C(OC(C)=O)C1OC(C)=O (configuration not stated),.,.,i,.,.,.,.,.,.,.,.,.
CC1(C)N(O)CC(c2cccs2)=[N+]1[O-],2.9*,i,i,i,-7,i,0.0082,0.0054,0.028,0.0067,0.02,0.0099
O=C(NC(=S)NC1CCCc2ccccc21)c1ccco1 (configuration not stated),63*,16*,i,i,8.7*,i,0.03*,0.17*,0.046*,0.097*,0.11*,0.035*
CCN(C(=O)CSc1nnc(-c2cccc(F)c2)n1N)c1c(N)n(Cc2ccccc2)c(=O)[nH]c1=O,.,.,i,.,.,.,.,.,.,.,.,.
CN(C)S(=O)(=O)c1cccc(NC(=O)CN2C(=O)NC3(CCc4ccccc4C3)C2=O)c1 (configuration not stated),.,i,i,i,-7,i,.,.,.,.,.,.
CCOCCCNC(C(=O)Nc1ccc(OC)c(Cl)c1)c1ccccc1 (configuration not stated),0.0094,i,i,i,-7,i,.,.,.,.,.,.
Cc1sc2ncn(CC(=O)OCC(=O)NC(C)(C)C)c(=O)c2c1C,.,i,i,i,-6,i,0.0068,0.005,0.03,0.008,0.019,0.011
COC(=O)c1ccc(C2c3c(oc4ccccc4c3=O)C(=O)N2CCCN2CCOCC2)cc1 (configuration not stated),-4.5*,i,i,i,-7,i,0.0052,0.0061*,0.029,0.008,0.019,0.011
